≈ marks a conversion by molar mass, not a printed value.
Columns and labels:
Staphylococcus aureus [1] = experiment: Antimicrobial activity against Staphylococcus aureus after 18 hrs by two-fold dilution method; type: functional
HL-60 = experiment: Cytotoxicity against human HL60 cells by MTT assay; type: functional, cell-based
SMMC-7721 = experiment: Cytotoxicity against human SMMC7721 cells by MTT assay; type: functional, cell-based
A549 = experiment: Cytotoxicity against human A549 cells by MTT assay; type: functional, cell-based
MCF7 = experiment: Cytotoxicity against human MCF7 cells by MTT assay; type: functional, cell-based
SW480 = experiment: Cytotoxicity against human SW480 cells by MTT assay; type: functional, cell-based
Staphylococcus aureus [2] = experiment: Antimicrobial activity against Staphylococcus aureus by agar plate punch assay; type: functional
Summary of the method: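 Compounds dissolved in DMSO at 500 μg/mL; 50 μL placed in a 6 mm well punched in MH agar smeared with test organism suspension (1.5 × 10^9 cfu/mL). Read-out is diameter of the inhibition zone.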

Staphylococcus aureus [3] = experiment: Antimicrobial activity against 8 isolates of methicillin-resistant Staphylococcus aureus after 18 hrs by two-fold dilution method; type: functional
Staphylococcus aureus [4] = experiment: Antimicrobial activity against 82 isolates of methicillin-resistant Staphylococcus aureus after 18 hrs by two-fold dilution method; type: functional

Structure (SMILES)	MIC (Staphylococcus aureus [1])	IC50 (HL-60)	IC50 (SMMC-7721)	IC50 (A549)	IC50 (MCF7)	IC50 (SW480)	diameter of the inhibition zone (DIZ) (Staphylococcus aureus [2])	MIC (Staphylococcus aureus [3])	MIC (Staphylococcus aureus [4])
COc1cc2c(cc(OC)c3cc(C)c(O)cc32)c(C)c1O [TRIGONOCHINENE E]	> 50 µg/mL	3.75 µM	29 µM	21 µM	18.4 µM	20.5 µM	>10 mm		
Cc1cc2c(cc1O)C1=C(C3=C4C(=CC(=O)c5cc(C)c(O)cc54)C(C)(C)C3=O)C(=O)C(C)(C)C1=CC2=O [NEOBOUTOMANNIN]	> 50 µg/mL	> 40 µM	> 40 µM	> 40 µM	> 40 µM	> 40 µM			
COC(=O)[C@@]1(O)[C@]2(Oc3cc4c(cc(OC)c5cc(C)c(O)cc54)c(C)c3O2)c2c(cc(OC)c3cc(C)c(O)cc23)[C@@]1(C)O (relative stereo)	1.56 µg/mL (≈ 2.55 µM)	21.1 µM	21.6 µM	19.8 µM	14.6 µM	15.9 µM	>10 mm	3.12 µg/mL (≈ 5.09 µM)	6.25 µg/mL (≈ 10.2 µM)
CN[C@H](CC(C)C)C(=O)N[C@H]1C(=O)N[C@@H](CC(N)=O)C(=O)N[C@H]2C(=O)N[C@H]3C(=O)N[C@H](C(=O)N[C@H](C(=O)O)c4cc(O)cc(O)c4-c4cc3ccc4O)[C@H](O)c3ccc(c(Cl)c3)Oc3cc2cc(c3O[C@@H]2O[C@H](CO)[C@@H](O)[C@H](O)[C@H]2O[C@H]2C[C@](C)(N)[C@H](O)[C@H](C)O2)Oc2ccc(cc2Cl)[C@H]1O.Cl [VANCOMYCIN HYDROCHLORIDE]	1.56 µg/mL							0.78 µg/mL	0.78 µg/mL
COc1cc2c(cc(OC)c3cc(C)c(O)cc32)oc1=O [TRIGOFLAVIDOL C]	> 50 µg/mL	> 40 µM	> 40 µM	> 40 µM	> 40 µM	> 40 µM			
COC(=O)[C@@]1(O)[C@@]2(Oc3cc4c(cc(OC)c5cc(C)c(O)cc54)c(C)c3O2)c2c(cc(OC)c3cc(C)c(O)cc23)[C@@]1(C)O [TRIGOFLAVIDOL B]	1.56 µg/mL (≈ 2.55 µM)	> 40 µM	19.5 µM	17.1 µM	14.6 µM	15.4 µM	>10 mm	3.12 µg/mL (≈ 5.09 µM)	3.12 µg/mL (≈ 5.09 µM)

Reference: ChEMBL document CHEMBL2046279, “Trigoflavidols A-C, degraded diterpenoids with antimicrobial activity, from Trigonostemon flavidus” (J Nat Prod, 2012)
